Data reported in ChEMBL document CHEMBL3797154, “Design and Synthesis of 1-((1,5-Bis(4-chlorophenyl)-2-methyl-1H-pyrrol-3-yl)methyl)-4-methylpiperazine (BM212) and N-Adamantan-2-yl-N'-((E)-3,7-dimethylocta-2,6-dienyl)ethane-1,2-diamine (SQ109) Pyrrole Hybrid Derivatives: Discovery of Potent Antitubercular Agents Effective against …” (J Med Chem, 2016).
≈ marks a conversion by molar mass, not a printed value. Calls of active or inactive are those of the source. No cut-off for these calls is given here.

Legend:
[1] = tested on: Mycobacterium tuberculosis; assay: Antimycobacterial activity against Mycobacterium tuberculosis H37Rv ATTC 27294 assessed as inhibition of mycobacterial growth incubated for 7 days; type: functional; conditions: H37Rv ATTC 27294, 168 h
In short: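 MIC by HT-SPOTi on Middlebrook 7H10 agar with 0.05% (v/v) glycerol and 10% (v/v) OADC in 96-well format. Compounds dissolved at 50 mg/mL (stock), two-fold serial dilutions, final 500-0.5 µg/mL. Each well spotted with 2 µL early-to-midlog culture (2x10^3 CFU), incubated at 37 °C until distinct spots in control wells. DMSO-only and isoniazid controls; triplicate.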

[2] = Selectivity index, ratio of GIC50 for cytotoxicity against human THP1 cells to MIC for Mycobacterium tuberculosis H37Rv ATTC 27294; type: toxicity, cell-based, THP-1; conditions: read-out: Selectivity Index
In short: (§1)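 SI = GIC50 / H37Rv MIC (agar spot assay). GIC50 from cells in RPMI-1640 + 10% FBS, 37 °C, 5% CO2; 10^5 cells/mL added to two-fold compound dilutions from 50 mg/mL stock, solvent control row. 48 h exposure, washes (THP-1 centrifuged), fresh medium plus 0.01% […], overnight; fluorescence ex 560/em 590 nm.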

[3] = tested on: Mycobacterium tuberculosis; assay: Antimycobacterial activity against Mycobacterium tuberculosis mc'2-7000x assessed as inhibition of mycobacterial growth; type: functional
[4] = Cytotoxic activity against mouse RAW264.7 cells assessed as reduction in cell viability incubated for 48 hrs by […] based assay
In short: (§2)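 RAW264.7 or THP-1 cells were grown in RPMI-1640 with 10% FBS and seeded at 10^5 cells/mL. Compound was two-fold serially diluted from a 50 mg/mL stock, with a solvent-control row. Plates were held 48 h at 37 °C in 5% CO2. Wells were washed twice with PBS, with centrifugation between washes for THP-1, then given fresh RPMI plus 0.01% […]. After overnight incubation, fluorescence was read at 560/590 nm and GIC50 derived.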

[5] = tested on: Mycolicibacterium smegmatis; assay: Antimycobacterial activity against Mycobacterium smegmatis str. MC2 155 ATCC 700084 assessed as inhibition of mycobacterial growth incubated for 24 hrs by MABA method; type: functional; conditions: MC2 155 ATCC 700084, 24 h
[6] = Selectivity index, ratio of GIC50 for cytotoxicity against mouse RAW264.7 cells to MIC for Mycobacterium tuberculosis H37Rv ATTC 27294; type: toxicity, cell-based; conditions: read-out: Selectivity Index; in short: as §1
Mycolicibacterium aurum [7] = assay: Inhibition of multidrug resistance efflux pump in Mycobacterium aurum ATCC 23366 assessed as inhibition of ethidium bromide efflux by measuring relative fluorescence units for ethidium bromide accumulation at 1/4 times MIC incubated for 60 mins by fluorimetric assay
In short: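 Whole-cell efflux assay: early-log cells (OD600 ~0.8) adjusted to OD600 0.4, washed into PBS; 4-6x10^7 bacteria/mL with 0.4% glucose, 0.5 mg/L ethidium bromide substrate and compound at 1/4x MIC. Fluorescence ex 544/em 590 nm at 37 °C every minute for 60 min; accumulation scored 0-4 by relative fluorescence bands. Verapamil positive, PBS negative control.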

[8] = Cytotoxic activity against human THP1 cells assessed as reduction in cell viability incubated for 48 hrs by […] based assay; parameters: species or system THP-1; conditions: THP1 cells; in short: as §2
Mycolicibacterium aurum [9] = assay: Antimycobacterial activity against Mycobacterium aurum ATCC 23366 assessed as inhibition of mycobacterial growth incubated for 4 days; type: functional
In short: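 HT-SPOTi agar dilution: two-fold serial dilutions of compound were mixed into Middlebrook 7H10 agar with 0.05% glycerol and 10% OADC, giving a final range of 500–0.5 µg/mL. Each well was spotted with 2x10^3 CFU of early-to-mid-log culture. Plates were incubated at 35 or 37 °C until spots appeared in control wells. Controls were DMSO-only and isoniazid. The MIC was read, in triplicate.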

Q: Which MIC [1] does the source give for `Cc1c(CN2CCN(c3ccccc3)CC2)c(CN2CCN(c3ccccc3)CC2)c(C)n1-c1ccc(Cl)cc1` here?
A: 31 µg/mL (≈ 55.9 µM)

Q: And the selectivity ratio [2]?
A: 3.6

Q: And the MIC [3]?
A: > 64 µg/mL

Q: And the GI50 at 48 h [4]?
A: 500 µg/mL (≈ 902 µM)

Q: And the MIC [5]?
A: > 64 µg/mL

Q: And the selectivity ratio [6]?
A: 16

Q: And the Activity (Mycolicibacterium aurum [7])?
A: 2 RFU

Q: What about the GI50 at 48 h [8] of the same compound?
A: 113 µg/mL (≈ 204 µM)

Q: And the MIC (Mycolicibacterium aurum [9]; ATCC 23366, 96 h)?
A: 250 µg/mL (≈ 451 µM)

Q: What does the source list for `Cc1cc(CN2CCN(C3C4CC5CC(C4)CC3C5)CC2)c(C)n1-c1ccc(C(C)C)cc1` (stereo not given)?
A: MIC [1]: 16 µg/mL (≈ 35.9 µM); selectivity ratio [2]: 4.5; MIC [3]: 3.3 µg/mL (≈ 7.4 µM); GI50 at 48 h [4]: 92 µg/mL (≈ 206 µM); MIC [5]: 21 µg/mL (≈ 47.1 µM); selectivity ratio [6]: 5.7; Activity (Mycolicibacterium aurum [7]): 3 RFU; GI50 at 48 h [8]: 72 µg/mL (≈ 162 µM); MIC (Mycolicibacterium aurum [9]; ATCC 23366, 96 h): 500 µg/mL (≈ 1120 µM)

Q: Which MIC [1] does the source give for `Cc1cc(CNC2C3CC4CC(C3)CC2C4)c(C)n1-c1ccc(Cl)cc1` (stereo not given) here?
A: 1.9 µg/mL (≈ 5.15 µM)

Q: And the selectivity ratio [2]?
A: 7.8

Q: What about the MIC [3] of the same compound?
A: 1 µg/mL (≈ 2.71 µM)

Q: And the GI50 at 48 h [4]?
A: 19 µg/mL (≈ 51.5 µM)

Q: And the MIC [5]?
A: 16 µg/mL (≈ 43.4 µM)

Q: What about the selectivity ratio [6] of the same compound?
A: 10

Q: And the Activity (Mycolicibacterium aurum [7])?
A: 1 RFU

Q: And the GI50 at 48 h [8]?
A: 15 µg/mL (≈ 40.7 µM)

Q: And the MIC (Mycolicibacterium aurum [9]; ATCC 23366, 96 h)?
A: 62 µg/mL (≈ 168 µM)

Q: What does the source list for `Cc1cc(CN2CCN(C34CC5CC(CC(C5)C3)C4)CC2)c(C)n1-c1ccc(Cl)cc1`?
A: MIC [1]: 16 µg/mL (≈ 36.5 µM); selectivity ratio [2]: 1; MIC [3]: 8 µg/mL (≈ 18.3 µM); GI50 at 48 h [4]: 0.1 µg/mL (≈ 0.228 µM); MIC [5]: 8 µg/mL (≈ 18.3 µM); selectivity ratio [6]: 0.006; Activity (Mycolicibacterium aurum [7]): 4 RFU; GI50 at 48 h [8]: 16 µg/mL (≈ 36.5 µM); MIC (Mycolicibacterium aurum [9]; ATCC 23366, 96 h): 16 µg/mL (≈ 36.5 µM)

Q: With `Cc1c(CN2CCN(C3CC4CCC3C4)CC2)cc(-c2ccc(Cl)cc2)n1-c1ccc(Cl)cc1` (mixture of isomers) as the compound, how does the selectivity ratio [2] read?
A: 6.7

Q: What about the MIC [3] of the same compound?
A: 64 µg/mL

Q: And the MIC [5]?
A: 64 µg/mL

Q: What about the GI50 at 48 h [8] of the same compound?
A: 429 µg/mL

Q: What about the MIC (Mycolicibacterium aurum [9]; ATCC 23366, 96 h) of the same compound?
A: 250 µg/mL

Q: For `Cc1c(CN2CCN(c3ccccc3)CC2)cc(-c2ccc(Cl)cc2)n1-c1ccc(Cl)cc1`, which MIC [1] is on record?
A: 1.9 µg/mL (≈ 3.99 µM)

Q: And the selectivity ratio [2]?
A: 155

Q: And the MIC [3]?
A: 1 µg/mL (≈ 2.1 µM)

Q: And the GI50 at 48 h [4]?
A: 175 µg/mL (≈ 367 µM)

Q: And the MIC [5]?
A: > 64 µg/mL

Q: And the selectivity ratio [6]?
A: 92

Q: And the Activity (Mycolicibacterium aurum [7])?
A: 2 RFU

Q: And the GI50 at 48 h [8]?
A: 294 µg/mL (≈ 617 µM)

Q: What about the MIC (Mycolicibacterium aurum [9]) of the same compound?
A: inactive

Q: Which MIC [1] does the source give for `Cc1cc(CNC2CCCCC2)c(C)n1-c1ccc(Cl)cc1` here?
A: 0.2 µg/mL (≈ 0.631 µM)

Q: What about the selectivity ratio [2] of the same compound?
A: 37

Q: What about the MIC [3] of the same compound?
A: 0.5 µg/mL (≈ 1.58 µM)

Q: And the GI50 at 48 h [4]?
A: 10 µg/mL (≈ 31.6 µM)

Q: What about the MIC [5] of the same compound?
A: 8 µg/mL (≈ 25.2 µM)

Q: What about the selectivity ratio [6] of the same compound?
A: 50

Q: And the Activity (Mycolicibacterium aurum [7])?
A: 2 RFU

Q: And the GI50 at 48 h [8]?
A: 7.4 µg/mL (≈ 23.4 µM)

Q: What about the MIC (Mycolicibacterium aurum [9]; ATCC 23366, 96 h) of the same compound?
A: 7.8 µg/mL (≈ 24.6 µM)

Q: For `Cc1c(CN2CCN(C)CC2)cc(-c2ccc(Cl)cc2)n1-c1ccc(Cl)cc1`, which MIC [1] is on record?
A: 1 µg/mL (≈ 2.41 µM)

Q: What about the selectivity ratio [2] of the same compound?
A: 3.23

Q: What about the MIC [3] of the same compound?
A: 8 µg/mL (≈ 19.3 µM)

Q: And the GI50 at 48 h [4]?
A: 19 µg/mL (≈ 45.9 µM)

Q: And the MIC [5]?
A: 25 µg/mL (≈ 60.3 µM)

Q: And the selectivity ratio [6]?
A: 19

Q: What about the Activity (Mycolicibacterium aurum [7]) of the same compound?
A: 2 RFU

Q: And the GI50 at 48 h [8]?
A: 3.23 µg/mL (≈ 7.8 µM)

Q: And the MIC (Mycolicibacterium aurum [9]; ATCC 23366, 96 h)?
A: 16 µg/mL (≈ 38.6 µM)

Q: With `Cc1cc(CN2CCN(C3C4CC5CC(C4)CC3C5)CC2)c(C)n1-c1ccccc1F` (stereo not given) as the compound, how does the MIC [1] read?
A: 3.9 µg/mL (≈ 9.25 µM)

Q: What about the selectivity ratio [2] of the same compound?
A: 6.7

Q: And the MIC [3]?
A: 1 µg/mL (≈ 2.37 µM)

Q: What about the GI50 at 48 h [4] of the same compound?
A: 11 µg/mL (≈ 26.1 µM)

Q: What about the MIC [5] of the same compound?
A: 13 µg/mL (≈ 30.8 µM)

Q: And the selectivity ratio [6]?
A: 2.8

Q: What about the Activity (Mycolicibacterium aurum [7]) of the same compound?
A: 1 RFU

Q: What about the GI50 at 48 h [8] of the same compound?
A: 26 µg/mL (≈ 61.7 µM)

Q: What about the MIC (Mycolicibacterium aurum [9]; ATCC 23366, 96 h) of the same compound?
A: 250 µg/mL (≈ 593 µM)

Q: For `Cc1cccc(-n2c(C)cc(CN3CCN(C4C5CC6CC(C5)CC4C6)CC3)c2C)c1` (stereo not given), which MIC [1] is on record?
A: 16 µg/mL (≈ 38.3 µM)

Q: And the selectivity ratio [2]?
A: 2.3

Q: And the MIC [3]?
A: 32 µg/mL (≈ 76.6 µM)

Q: And the GI50 at 48 h [4]?
A: 22 µg/mL (≈ 52.7 µM)

Q: What about the MIC [5] of the same compound?
A: 64 µg/mL (≈ 153 µM)

Q: What about the selectivity ratio [6] of the same compound?
A: 1.4

Q: And the Activity (Mycolicibacterium aurum [7])?
A: 2 RFU

Q: What about the GI50 at 48 h [8] of the same compound?
A: 37 µg/mL (≈ 88.6 µM)

Q: And the MIC (Mycolicibacterium aurum [9]; ATCC 23366, 96 h)?
A: 500 µg/mL (≈ 1200 µM)

Q: With `Cc1cc(CNCc2ccc(F)cc2)c(C)n1-c1ccc(Cl)cc1` as the compound, how does the MIC [1] read?
A: > 125 µg/mL

Q: And the MIC [3]?
A: 0.7 µg/mL (≈ 2.04 µM)

Q: And the GI50 at 48 h [4]?
A: 26 µg/mL (≈ 75.8 µM)

Q: And the MIC [5]?
A: 2 µg/mL (≈ 5.83 µM)

Q: What about the Activity (Mycolicibacterium aurum [7]) of the same compound?
A: 1 RFU

Q: What about the GI50 at 48 h [8] of the same compound?
A: 8.4 µg/mL (≈ 24.5 µM)

Q: And the MIC (Mycolicibacterium aurum [9]; ATCC 23366, 96 h)?
A: 1.9 µg/mL (≈ 5.54 µM)

Q: Which selectivity ratio [2] does the source give for `Cc1c(CNC2CCCCC2)cc(-c2ccc(Cl)cc2)n1-c1ccc(Cl)cc1` here?
A: 0.5

Q: What about the MIC [3] of the same compound?
A: 8 µg/mL (≈ 19.4 µM)

Q: What about the MIC [5] of the same compound?
A: 4 µg/mL (≈ 9.68 µM)

Q: What about the Activity (Mycolicibacterium aurum [7]) of the same compound?
A: 2 RFU

Q: And the GI50 at 48 h [8]?
A: 3.9 µg/mL (≈ 9.43 µM)

Q: What about the MIC (Mycolicibacterium aurum [9]; ATCC 23366, 96 h) of the same compound?
A: 1 µg/mL (≈ 2.42 µM)

Q: What does the source list for `Cc1c(CNCc2ccccc2)cc(-c2ccc(Cl)cc2)n1-c1ccc(Cl)cc1`?
A: selectivity ratio [2]: 6.1; MIC [3]: 16 µg/mL (≈ 38 µM); MIC [5]: 8 µg/mL (≈ 19 µM); Activity (Mycolicibacterium aurum [7]): 1 RFU; GI50 at 48 h [8]: 99 µg/mL (≈ 235 µM); MIC (Mycolicibacterium aurum [9]; ATCC 23366, 96 h): 1 µg/mL (≈ 2.37 µM)
